ChEMBL document CHEMBL1123216, “Sustained brain-specific delivery of estradiol causes long-term suppression of luteinizing hormone secretion” (J Med Chem, 1986)

Legend:
Format in all cases: functional, organism-based
Rattus norvegicus [1] = test: Serum concentration of estradiol 24 days after intravenous administration in Orchidectomized rats
In short: (§1)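 Male rats were orchidectomized and 2 weeks later given a single iv dose (2.1 or 3.0 mg/kg, dimethyl sulfoxide vehicle). After decapitation at 12, 18 or 24 days, serum estradiol was measured by a published radioimmunoassay in modified form, in duplicate. Assay sensitivity limit was 20 pg/mL. Values are mean ± SEM, with the number of samples below the limit given per group.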

Rattus norvegicus [2] = test: Serum concentration of LH 12 days after intravenous administration in Orchidectomized rats
In short: (§2)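 Male rats given a single iv dose (2.1 or 3.0 mg/kg, dimethyl sulfoxide vehicle at 0.5 mL/kg) 2 weeks after orchidectomy. At 12, 18 or 24 days they were killed by decapitation and serum LH was measured by radioimmunoassay, expressed against reference preparation LH-RP-2. Samples assayed in duplicate; mean ± SEM, 6–7 animals per group.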

Rattus norvegicus [3] = test: Serum concentration of LH 18 days after intravenous administration in Orchidectomized rats; in short: as §2
Rattus norvegicus [4] = test: Serum concentration of LH 24 days after intravenous administration in Orchidectomized rats; in short: as §2
Rattus norvegicus [5] = test: Serum concentration of estradiol 12 days after intravenous administration in Orchidectomized rats; in short: as §1
Rattus norvegicus [6] = test: Serum concentration of estradiol 18 days after intravenous administration in Orchidectomized rats; in short: as §1

SMILES	Concentration (Rattus norvegicus [1]) [ng/mL]	Concentration (Rattus norvegicus [2]) [ng/mL]	Concentration (Rattus norvegicus [3]) [ng/mL]	Concentration (Rattus norvegicus [4]) [ng/mL]	Concentration (Rattus norvegicus [5]) [ng/mL]	Concentration (Rattus norvegicus [6]) [ng/mL]
C[S+](C)[O-]	0.0244	6.8	12.4	8.6	0.0275	< 0.02
CN1C=CCC(C(=O)O[C@H]2CC[C@H]3[C@@H]4CCc5cc(O)ccc5[C@H]4CC[C@]23C)=C1	0.0241	0.8	1.7	2.9	0.0259	< 0.02
C[C@]12CC[C@@H]3c4ccc(O)cc4CC[C@H]3[C@@H]1CC[C@@H]2O	0.0312	12.9	12.1	11.6	0.0293	< 0.02
